≈ marks a conversion by molar mass, not a printed value. Calls of active or inactive are those of the source. The calls are words filed in the database; no cut-off is given here.
Tests used:
[1] = test system: Staphylococcus aureus; assay: Antimicrobial activity against methicillin-resistant Staphylococcus aureus N315 after 18 to 20 hrs by liquid microdilution method; type: functional
[2] = test system: Staphylococcus aureus; assay: Antimicrobial activity against methicillin-resistant Staphylococcus aureus OM481 clinical isolate after 18 to 20 hrs by liquid microdilution method; type: functional
[3] = test system: Staphylococcus aureus; assay: Antimicrobial activity against 2-phenoxyphenol/methicillin-resistant Staphylococcus aureus after 18 to 20 hrs by liquid microdilution method; type: functional
[4] = test system: Staphylococcus aureus; assay: Increase in cytoplasmic membrane permeability in Staphylococcus aureus N315 cells assessed as efflux of EtBr by fluorescence assay; type: functional, organism-based
How it was run: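 EtBr-loaded S. aureus N315 cells; EtBr release followed as fall in fluorescence (excitation 530 nm, emission 600 nm) after adding test compound.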

[5] = test system: Staphylococcus aureus; assay: Increase in cytoplasmic membrane permeability in Staphylococcus aureus N315 cells assessed as influx of EtBr by fluorescence assay; type: functional, organism-based
How it was run: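 Energized S. aureus N315 cells; EtBr uptake followed as rise in fluorescence (excitation 530 nm, emission 600 nm) immediately after adding test compound.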

[6] = test system: Staphylococcus aureus; assay: Effect on membrane permeability assessed as increase in intracellular sodium levels in Staphylococcus aureus N315 cells by ICP-OES analysis; type: functional, organism-based
[7] = test system: Staphylococcus aureus; assay: Bactericidal activity against Staphylococcus aureus N315 cells assessed as reduction of bacterial burden at 4 times MIC up to 24 hrs; type: functional, organism-based
How it was run: (§1)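 S. aureus N315 (MRSA strain) survival assay: compound added at 1× or 4× its MIC, with MIC determined by liquid microdilution. Read-out is the number of viable cells remaining over time after addition.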

[8] = test system: Staphylococcus aureus; assay: Effect on membrane permeability assessed as decrease in intracellular potassium levels in Staphylococcus aureus N315 cells by ICP-OES analysis; type: functional, organism-based
[9] = test system: Staphylococcus aureus; assay: Bactericidal activity against Staphylococcus aureus N315 cells assessed as reduction of bacterial burden at MIC up to 24 hrs; type: functional; how it was run: as §1

**Q.** Cc1cc(O)ccc1-c1ccc(CCc2ccccc2)cc1O was tested. Which MIC [1] did it give?
**A.** 16 µg/mL (≈ 52.6 µM)

**Q.** What about the MIC [2] of the same molecule?
**A.** 16 µg/mL (≈ 52.6 µM)

**Q.** And the MIC [3]?
**A.** 16 µg/mL (≈ 52.6 µM)

**Q.** And the Activity [4]?
**A.** Active

**Q.** What about the Activity [5] of the same molecule?
**A.** Active

**Q.** What does the source list for Oc1ccc2c(c1)CCc1cccc(c1)-c1cccc(c1)CCc1ccc-2c(O)c1?
**A.** MIC [1]: 0.5 µg/mL (≈ 1.27 µM); MIC [2]: 0.5 µg/mL (≈ 1.27 µM); MIC [3]: 0.5 µg/mL (≈ 1.27 µM)

**Q.** Which MIC [1] does the source give for Oc1ccc(-c2ccccc2O)cc1 here?
**A.** > 128 µg/mL

**Q.** What about the MIC [2] of the same molecule?
**A.** > 128 µg/mL

**Q.** What about the MIC [3] of the same molecule?
**A.** > 128 µg/mL

**Q.** For Oc1ccc2c(c1)CCc1ccc(cc1)Oc1cc(ccc1O)CCc1ccc-2c(O)c1 [RICCARDI C], which MIC [1] is on record?
**A.** 2 µg/mL (≈ 4.71 µM)

**Q.** And the MIC [2]?
**A.** 2 µg/mL (≈ 4.71 µM)

**Q.** What about the MIC [3] of the same molecule?
**A.** 2 µg/mL (≈ 4.71 µM)

**Q.** How did the MIC [1] turn out when Oc1ccc(CCc2cccc(O)c2)cc1 [LUNULARIN] was run?
**A.** > 128 µg/mL

**Q.** What about the MIC [2] of the same molecule?
**A.** > 128 µg/mL

**Q.** And the MIC [3]?
**A.** > 128 µg/mL

**Q.** What does the source list for Oc1ccccc1Oc1ccccc1?
**A.** MIC [1]: 8 µg/mL (≈ 43 µM); MIC [2]: 8 µg/mL (≈ 43 µM); MIC [3]: > 128 µg/mL

**Q.** What does the source list for Oc1ccc(-c2ccc(CCc3ccccc3)cc2O)c(CCc2ccccc2)c1?
**A.** MIC [1]: 8 µg/mL (≈ 20.3 µM); Activity [6]: Active; Activity [7]: Active; MIC [2]: 8 µg/mL (≈ 20.3 µM); MIC [3]: 8 µg/mL (≈ 20.3 µM); Activity [8]: Active; Activity [9]: 3 log10CFU/ml; Activity [4]: Active; Activity [5]: Active
